Test results: ChEMBL document CHEMBL1148736, “N-Acylthiadiazolines, a new class of liver X receptor agonists with selectivity for LXRbeta” (J Med Chem, 2007)
Activity calls are given as the source filed them. No cut-off for these calls is given here.

Legend:
[1] = target: T1, Oxysterols receptor LXR-beta (Homo sapiens) (UniProt P55055); test: Agonist activity at GAL-linked human LXRbeta expressed in THP1 cells assessed as stimulation of co-activator recruitment by FRET assay relative to GW-3965; format: functional
T1 sequence (whole entry): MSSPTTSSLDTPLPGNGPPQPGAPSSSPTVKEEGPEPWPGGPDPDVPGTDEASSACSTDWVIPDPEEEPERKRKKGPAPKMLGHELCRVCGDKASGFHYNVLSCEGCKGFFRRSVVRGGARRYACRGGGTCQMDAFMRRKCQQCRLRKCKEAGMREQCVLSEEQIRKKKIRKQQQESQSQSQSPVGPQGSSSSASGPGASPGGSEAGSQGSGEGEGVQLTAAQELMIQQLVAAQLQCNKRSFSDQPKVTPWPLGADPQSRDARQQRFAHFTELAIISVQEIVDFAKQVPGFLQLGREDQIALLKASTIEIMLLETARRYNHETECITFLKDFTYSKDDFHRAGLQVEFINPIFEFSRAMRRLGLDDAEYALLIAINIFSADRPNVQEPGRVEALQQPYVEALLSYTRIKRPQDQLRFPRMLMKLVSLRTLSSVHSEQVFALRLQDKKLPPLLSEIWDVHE
Summary of the method: (§1)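 Cell-free TR-FRET coactivator recruitment: 20 nM His-tagged hLXRα or hLXRβ, 300 nM biotinylated SRC-1 peptide, Eu-anti-His antibody, APC-streptavidin. 12-point curves from 20 µM; 1 h at 37 °C. Duplicate. %E = maximal coactivator recruitment relative to reference dual agonist in same experiment.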

[2] = target: T2, Oxysterols receptor LXR-alpha (Homo sapiens) (UniProt Q13133); test: Agonist activity at GAL-linked human LXRalpha expressed in THP1 cells assessed as stimulation of co-activator recruitment by FRET assay relative to GW-3965; format: functional; summary of the method: as §1
T2 sequence (whole entry): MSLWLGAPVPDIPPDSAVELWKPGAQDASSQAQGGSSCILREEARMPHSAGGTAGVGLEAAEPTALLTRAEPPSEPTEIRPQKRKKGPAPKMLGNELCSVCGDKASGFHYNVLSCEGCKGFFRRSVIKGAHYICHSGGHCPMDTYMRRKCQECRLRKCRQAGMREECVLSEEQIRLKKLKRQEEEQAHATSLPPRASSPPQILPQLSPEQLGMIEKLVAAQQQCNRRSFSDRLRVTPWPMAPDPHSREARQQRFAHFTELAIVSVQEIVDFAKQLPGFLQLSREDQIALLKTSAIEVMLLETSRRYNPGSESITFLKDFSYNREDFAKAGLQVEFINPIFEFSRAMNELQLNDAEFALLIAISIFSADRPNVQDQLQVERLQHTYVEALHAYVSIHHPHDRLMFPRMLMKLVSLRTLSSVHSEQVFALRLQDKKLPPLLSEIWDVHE

[3] = target: T3, Oxysterols receptor LXR-beta (Homo sapiens, UniProt P55055); test: Agonist activity at GAL-linked human LXRbeta expressed in THP1 cells assessed as stimulation of co-activator recruitment by FRET assay; format: functional; summary of the method: as §1
T3 sequence (P55055 whole entry): T1 sequence (whole entry)

THP-1 [4] = test: Increase in ABCA1 gene expression in THP1 cells at 10 uM relative to GW-3965; format: functional, Homo sapiens
Summary of the method: (§2)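 THP-1 cells differentiated with 40 ng/mL PMA for 1 day, then switched to RPMI with 2% lipoprotein-deficient FBS. Compound added 6 h later at 1 or 10 µM in DMSO, incubated 24 h. ABCA1 mRNA by one-step TaqMan qRT-PCR, triplicate, multiplexed with 36B4; fold induction vs DMSO, expressed relative to reference dual agonist.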

THP-1 [5] = test: Increase in ABCA1 gene expression in THP1 cells at 1 uM relative to GW-3965; format: functional, Homo sapiens; summary of the method: as §2
Macrophage = test: Induction of APO-AI-dependent cholesterol efflux in mouse macrophages; format: functional, cell-based
Summary of the method: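 Peritoneal macrophages labelled 24 h with [3H]cholesterol (1.0 µCi/mL) plus ACAT inhibitor 58-035 (2 µg/mL), with compound. Then 2–4 h equilibration in label-free medium with compound. Efflux for 4 h into DMEM/0.2% BSA with or without apoAI (15 µg/mL). apoAI-dependent efflux = medium radioactivity as % of total cell plus medium. Triplicate.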

[6] = target: T3, Oxysterols receptor LXR-beta; test: Activity at human LXRbeta by Gal4 transactivation assay
Summary of the method: (§3)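 GAL4 DBD fused to hLXRα or hLXRβ LBD in pcDNA3, co-transfected into HepG2 with luciferase reporter. Cells in DMEM with 10% lipoprotein-deficient FBS, 7.5 µM lovastatin, 100 µM mevalonic acid. Ligand added 24 h post-transfection as 11-point curves from 10 µM; luciferase read after 16 h. Run in quadruplicate. %E = max fold induction vs max fold induction of reference dual agonist in same experiment.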

[7] = target: T2, Oxysterols receptor LXR-alpha (Homo sapiens); test: Displacement of [3H]T-0901317 from GAL-linked human LXRalpha expressed in THP1 cells at 20 uM by SPA relative to GW-3965; format: cell-based; conditions: THP-1
Summary of the method: (§4)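 Scintillation proximity displacement with His-tagged hLXRα or hLXRβ LBD (200 ng/well) and 30 nM [3H]T0901317. Beads 0.2 mg/well in phosphate buffer with EDTA, NaCl, DTT, CHAPS, 10% glycerol. 12-point curves from 20 µM; shaken 3 h at room temperature. No-competitor wells = 100% binding; nonspecific binding without protein. Efficacy = maximal displacement relative to reference dual agonist.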

[8] = target: T4, Oxysterols receptor LXR-alpha (Homo sapiens, UniProt Q13133); test: Activity at human LXRalpha by Gal4 transactivation assay; summary of the method: as §3
T4 sequence (Q13133 whole entry): T2 sequence (whole entry)

[9] = target: T2, Oxysterols receptor LXR-alpha (Homo sapiens); test: Activity at human LXRalpha by Gal4 transactivation assay relative to GW-3965; summary of the method: as §3
[10] = target: T1, Oxysterols receptor LXR-beta (Homo sapiens); test: Displacement of [3H]T-0901317 from GAL-linked human LXRbeta expressed in THP1 cells at 20 uM by SPA relative to GW-3965; format: cell-based; conditions: THP-1; summary of the method: as §4
[11] = target: T4, Oxysterols receptor LXR-alpha; test: Agonist activity at GAL-linked human LXRalpha expressed in THP1 cells assessed as stimulation of coactivator recruitment by FRET assay; format: functional; summary of the method: as §1
[12] = target: T1, Oxysterols receptor LXR-beta (Homo sapiens); test: Activity at human LXRbeta by Gal4 transactivation assay relative to GW-3965; summary of the method: as §3
Hepatocyte = test: Induction on FAS gene expression in human primary hepatocytes at 1 uM; format: functional, cell-based
Summary of the method: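 Primary human hepatocytes treated with 1 µM compound; FAS mRNA measured by TaqMan-based qRT-PCR.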

Compound	Efficacy [1]	Efficacy [2]	EC50 [3]	EC50 [6]	Efficacy [7]	EC50 [8]	Efficacy [9]	Efficacy [10]	EC50 [11]	Efficacy [12]	Activity [1]	Activity (THP-1 [4])	Activity (THP-1 [5])	Activity (Macrophage)	Activity (Hepatocyte)
O=C(c1c(F)cc(F)cc1F)N1N=C(c2ccc(Cl)cc2)SC1c1ccccc1OC(F)(F)F (stereo not given)	31%	< 15%	3400 nM									23%			
COc1cccc([C@@H]2SC(c3ccc(Cl)cc3)=NN2C(=O)c2c(F)cc(F)cc2F)c1OC		< 15%			< 15%		< 15%	< 15%		< 15%	< 15%	0%	0%		
COc1cccc(C2SC(c3ccc(Cl)cc3)=NN2C(=O)c2ccc(F)cc2F)c1OC (stereo not given)	80%	50%	980 nM						6700 nM			40%	23%		
COc1cccc(C2SC(c3ccc(F)c(F)c3)=NN2C(=O)c2cccc(F)c2)c1OC (stereo not given)	83%	30%	560 nM						1500 nM			47%	27%		
COc1cccc(C2SC(c3ccc(F)cc3)=NN2C(=O)c2cc(F)c(F)cc2F)c1OC (stereo not given)	40%	< 15%	600 nM									48%	30%		
O=S(=O)(c1ccccc1)N(CC(F)(F)F)c1ccc(C(O)(C(F)(F)F)C(F)(F)F)cc1															Active
COc1cccc(C2SC(c3ccc(C)cc3)=NN2C(=O)c2c(F)cc(F)cc2F)c1OC (stereo not given)	98%	52%	200 nM						1400 nM			34%	24%		
COc1cccc(C2SC(c3ccc(F)cc3)=NN2C(=O)c2c(F)ccc(F)c2F)c1OC (stereo not given)	74%	< 15%	970 nM									42%	35%		
COc1cccc(C2SC(c3ccc(F)cc3)=NN2C(=O)c2cccc(Cl)c2)c1OC (stereo not given)	82%	< 15%	250 nM									36%	13%		
COc1cccc(C2SC(c3ccc(Cl)cc3)=NN2C(=O)c2c(F)cc(F)cc2F)c1 (stereo not given)	60%	< 15%	3700 nM												
O=C(c1c(F)cc(F)cc1F)N1N=C(c2ccc(Cl)cc2)SC1c1cccc2c1OC(F)(F)O2 (stereo not given)	74%	71%	800 nM						3900 nM			61%	35%		
COc1cccc(C2SC(c3ccc(Cl)c(Cl)c3)=NN2C(=O)c2c(F)cc(F)cc2F)c1OC (stereo not given)	51%	< 15%	> 10000 nM									46%	18%		
COc1cccc(C2SC(c3ccc(F)cc3)=NN2C(=O)c2cc(F)cc(F)c2)c1OC (stereo not given)	95%	40%	470 nM						2100 nM			37%	21%		
COc1cccc(C2SC(c3ccc(Cl)cc3)=NN2C(=O)c2ccccc2)c1OC (stereo not given)		< 15%									< 15%				
COc1cccc(C2SC(c3ccc(Cl)cc3)=NN2C(=O)c2ccccc2F)c1OC (stereo not given)	48%	< 15%	7700 nM												
COc1ccccc1C1(C)SC(c2ccc(F)cc2)=NN1C(=O)c1c(F)cc(F)cc1F (stereo not given)	50%	< 15%	4000 nM												

Further lines, with some results ahead:

Efficacy [1]	Efficacy [2]	EC50 [3]	EC50 [6]	Efficacy [7]	EC50 [8]	Efficacy [9]	Efficacy [10]	EC50 [11]	Efficacy [12]	Activity [1]	Compound	Activity (THP-1 [4])	Activity (THP-1 [5])	Activity (Macrophage)	Activity (Hepatocyte)
94%	64%	67 nM	63 nM	80%	346 nM	41%	100%	1600 nM	98%		COc1cccc([C@H]2SC(c3ccc(Cl)cc3)=NN2C(=O)c2c(F)cc(F)cc2F)c1OC	60%	39%	Active	
100%	64%	81 nM						700 nM			COc1cccc(C2SC(c3ccc(F)cc3)=NN2C(=O)c2cc(F)c(F)c(OC)c2F)c1OC (stereo not given)	59%	30%		
100%	92%	6 nM						70 nM			COc1cc(F)ccc1C1SC(c2ccc(F)cc2)=NN1C(=O)c1c(F)cc(F)cc1F (stereo not given)	59%	99%		
110%	80%	35 nM						180 nM			COc1ccccc1C1SC(c2ccc(Cl)cc2)=NN1C(=O)c1c(F)cc(F)cc1F (stereo not given)	54%	57%		
92%	43%	160 nM						900 nM			COc1cccc(C2SC(c3ccc(F)cc3)=NN2C(=O)c2c(F)cc(Br)cc2F)c1OC (stereo not given)	42%			
90%	46%	140 nM						2400 nM			COc1cccc(C2SC(c3ccc(F)cc3)=NN2C(=O)c2cc(F)ccc2C)c1OC (stereo not given)	32%	21%		
100%	100%	27 nM	4 nM	100%	66 nM	100%	100%	97 nM	100%		O=C(O)Cc1cccc(OCCCN(Cc2cccc(C(F)(F)F)c2Cl)CC(c2ccccc2)c2ccccc2)c1	100%	100%		Active
90%	76%	150 nM						1900 nM			O=C(c1c(F)cc(F)cc1F)N1N=C(c2ccc(F)cc2)SC1c1ccccc1OC(F)F (stereo not given)		26%		
100%	47%	170 nM						900 nM			COc1cc(F)c(C(=O)N2N=C(c3ccc(F)cc3)SC2c2cccc(OC)c2OC)c(F)c1 (stereo not given)	42%	81%		
